Assay results: ChEMBL document CHEMBL3856193, “Combretastatin A-4 analogues with benzoxazolone scaffold: Synthesis, structure and biological activity” (Eur J Med Chem, 2016)

Columns and labels:
[1] = Growth inhibition of human K562 cells measured after 72 hrs by MTT assay; format: functional, cell-based; settings: K562, 72 h
How it was run: (§1)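 Cells seeded at 1 x 10^4/100 µL, treated 24 h later with drug diluted from 2 mmol/L DMSO stock (0.01% DMSO final), 72 h incubation. MTT added for 3 h at 37°C, formazan dissolved in 0.1 N HCl/isopropanol, OD read at 550/630 nm. Eight replicates per concentration, mean ± SD. IC50 from curve fitting. Cells kept at 37°C in humidified CO2.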

[2] = Growth inhibition of human EAhy926 cells measured after 72 hrs by MTT assay; format: functional, cell-based; settings: EA.hy 926, 72 h; how it was run: as §1
[3] = Growth inhibition of human HepG2 cells measured after 72 hrs by MTT assay; format: functional, cell-based; settings: HepG2, 72 h; how it was run: as §1
[4] = Solubility of compound in water; format: physicochemical; settings: buffer

Compound	IC50 [1] [µM]	IC50 [2] [µM]	IC50 [3] [µM]	solubility [4]
COc1cc(/C=C\c2cccc3c2oc(=O)n3C)cc(OC)c1	0.95	9.53	4.25	–
COc1ccc(/C=C\c2cc(OC)c(OC)c(OC)c2)cc1N.Cl	–	–	–	Soluble
COc1ccc(/C=C\c2ccc3c(c2)oc(=O)n3C)cc1OC	> 50	> 50	38.3	–
COc1ccc(/C=C\c2ccc3c(c2)oc(=O)n3C)cc1	> 50	> 50	> 50	–
COc1ccc(/C=C\c2cccc3oc(=O)n(C)c23)cc1OC	2.07	> 50	> 50	–
COc1cc(/C=C\c2cccc3c2oc(=O)n3C)cc(OC)c1OC	0.71	10.3	1.07	–
COc1ccc(/C=C\c2cccc3c2oc(=O)n3C)cc1OC	> 50	> 50	30.2	–
COc1ccc(/C=C\c2ccc3oc(=O)n(C)c3c2)cc1	24.2	15.1	48.1	–
